Paper PMC2638640 (Toxicological Sciences, 2008)

How the values were obtained:
[1] = system: membrane ^3H-DA transport in striatal synaptosomes; test: Inhibition of synaptosomal membrane ^3H-DA transport; format: biochemical, rat; conditions: for effect of nucleophile on in vitro neurotoxicity of HNE: nucleophile 500μM, HNE-exposed striatal synaptosomes; for effect on synaptosomal uptake: nonconjugated analogs, striatal synaptosomes
Outline: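 Striatal synaptosomes from adult male Sprague-Dawley rats (Percoll gradient, 15%/23% interface), 10 μg protein, were exposed 15 min at 30°C to graded concentrations of test compound or Krebs-HEPES buffer. Samples were washed, filter-trapped and superfused 3 min with 0.30μM 3H-DA. Uptake measured ± Na+ (choline substitution), by scintillation. IC50 (95% CI) by nonlinear regression; n = 4–6.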

[2] = system: ^3H-DA transport in striatal synaptic vesicles; test: Inhibition of vesicular ^3H-DA transport; format: biochemical, rat; conditions: nonconjugated analogs, data not shown
Outline: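 Rat striatal synaptic vesicles (P5 pellet after osmotic shock of crude synaptosomes), 3 μg protein, were exposed 15 min to graded concentrations of test compound or assay buffer. They were then incubated 3 min at 30°C with Mg2+-ATP (2mM) and 0.30μM 3H-DA. Reaction stopped with cold buffer, followed by rapid filtration and scintillation counting. Nonspecific uptake: 4°C without Mg2+-ATP. IC50 (95% CI) by nonlinear regression; n = 3–5.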

[3] = system: total free sulfhydryl content in synaptosomes; test: Loss of free sulfhydryl groups in synaptosomes; format: biochemical, rat; conditions: nonconjugated analogs, striatal synaptosomes
Outline: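 Rat striatal synaptosomes (200 μg protein) were incubated 15 min with graded concentrations of test compound or control buffer, then solubilized in 1% SDS. DTNB (3mM) added; after 5 min equilibration at 25°C, absorbance read at 412 nm against a no-DTNB blank. Free thiol calculated from the extinction coefficient 1.36 × 10^4/M/cm; n = 4–6.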

[4] = Rate constants for reaction of type 2 alkenes with cysteine sulfhydryl groups; format: physicochemical; conditions: second-order rate of reaction with L-cysteine at pH 7.4
Outline: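 L-Cysteine was incubated with molar excess of test alkene at pH 7.4 or 8.8, with remaining sulfhydryl measured over time by DTNB absorbance. Pseudo-first-order constants (k1) came from these plots, then second-order constants (k2). Thiolate-corrected constants via log(k k2) = log k2 + pKa – pH, taking sulfhydryl pKa 8.5; n = 4–6 at pH 7.4.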

[5] = ref Doorn and Petersen, 2002, 2003; cited from earlier work

SMILES: CC(=O)N[C@@H](CS)C(=O)O [NAC, N-acetyl-L-cysteine]
- effect of nucleophile on in vitro neurotoxicity of HNE [1]: significantly reduced HNE neurotoxicity

SMILES: C=CCO [Allyl alcohol, allyl alcohol]
- effect on synaptosomal uptake [1]: did not affect
- effect on vesicular uptake [2]: did not affect vesicular uptake
- effect on synaptosomal sulfhydryl content [3]: did not affect

SMILES: NCCC(=O)N[C@@H](Cc1cnc[nH]1)C(=O)O [carnosine, β-alanyl-L-histidine]
- effect of nucleophile on in vitro neurotoxicity of HNE [1]: neither NAL nor carnosine affected the in vitro neurotoxicity of HNE

SMILES: CCC=O [Propanal, propanal]
- effect on synaptosomal uptake [1]: did not affect
- effect on vesicular uptake [2]: did not affect vesicular uptake
- effect on synaptosomal sulfhydryl content [3]: did not affect

SMILES: C=CC=O [Acrolein, acrolein]
- Log k2 (pH = 7.4) [4]: 2.596

SMILES: CCCCCC(O)C=CC=O (stereo not drawn) [HNE, 4-Hydroxy-2-nonenal]
- Log k2 (pH = 7.4) [4]: 0.938
- second-order rate constant k2 (mean ± SD), Cys toward HNE [5]: 1.33 ± 0.083 M^∧(−1)s^∧(−1)
- second-order rate constant k2 (mean ± SD), His toward HNE [5]: 2.14 ± 0.312 × 10^−3 M^∧(−1)s^∧(−1)
- second-order rate constant k2 (mean ± SD), Lys toward HNE [5]: 1.33 ± 0.050 × 10^−3 M^∧(−1)s^∧(−1)

SMILES: CC(=O)N[C@@H](CCCCN)C(=O)O [NAL, N-acetyl-L-lysine]
- effect of nucleophile on in vitro neurotoxicity of HNE [1]: neither NAL nor carnosine affected the in vitro neurotoxicity of HNE

SMILES: C=CC(C)=O [MVK, methyl vinyl ketone]
- Log k2 (pH = 7.4) [4]: 2.048
